Data reported in ChEMBL document CHEMBL2311431, “Synthesis and biological evaluation of some 5-arylidene-2-(1,3-thiazol-2-ylimino)-1,3-thiazolidin-4-ones as dual anti-inflammatory/antimicrobial agents” (Bioorg Med Chem, 2013).
In brackets after ≈: the same amount, converted by molar mass.

Assays:
Aspergillus niger [1] = test: Antifungal activity against Aspergillus niger ATCC 6275 after 72 hrs by serial dilution technique; format: functional; details: ATCC 6275, 72 h
In short: (§1)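 Serial dilution in malt broth; compounds from 1 mg/ml stocks in 5% DMSO; 72 h at 28 °C. MIC is the lowest concentration with no visible growth under a binocular microscope. Run in duplicate, repeated three times.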

Bacillus cereus [2] = test: Bactericidal activity against Bacillus cereus clinical isolate after 72 hrs by serial subcultivation method; format: functional
Bacillus cereus [3] = test: Antibacterial activity against Bacillus cereus clinical isolate after 24 hr by microdilution test; format: functional
In short: (§2)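 Broth microdilution in LB medium, about 1.0×10^4 cfu per well; compounds from 1 mg/ml stocks in 5% DMSO. Incubated 24 h. MIC is the lowest concentration with no visible growth under a binocular microscope. Run in duplicate, repeated three times.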

Penicillium ochrochloron [4] = test: Antifungal activity against Penicillium ochrochloron ATCC 9112 after 72 hrs by serial dilution technique; format: functional; details: ATCC 9112, 72 h; in short: as §1
Micrococcus flavus [5] = test: Antibacterial activity against Micrococcus flavus ATCC 10240 after 24 hr by microdilution test; format: functional; details: ATCC 10240, 24 h; in short: as §2
Aspergillus flavus [6] = test: Antifungal activity against Aspergillus flavus ATCC 9643 after 72 hrs by serial dilution technique; format: functional; details: ATCC 9643, 72 h; in short: as §1
Listeria monocytogenes [7] = test: Antibacterial activity against Listeria monocytogenes NCTC 7973 after 24 hr by microdilution test; format: functional; details: NCTC 7973, 24 h; in short: as §2
Listeria monocytogenes [8] = test: Bactericidal activity against Listeria monocytogenes NCTC 7973 after 72 hrs by serial subcultivation method; format: functional; details: NCTC 7973, 72 h
Aspergillus flavus [9] = test: Fungicidal activity against Aspergillus flavus ATCC 9643 after 72 hrs by serial subcultivation method; format: functional; details: ATCC 9643, 72 h
Mus musculus [10] = test: Acute toxicity in AKR mouse up to 0.5 mmol/kg, ip; format: organism-based; details: in vivo
Pseudomonas aeruginosa [11] = test: Bactericidal activity against Pseudomonas aeruginosa ATCC 27853 after 72 hrs by serial subcultivation method; format: functional; details: ATCC 27853, 72 h
Glycine max = test: (§3) Inhibition of soybean lipoxygenase assessed as inhibition of sodium linolate conversion to 13-hydroperoxylinoleic acid after 4 mins by spectrophotometry
[12] = as §3; design: species or system Glycine max; details: read-out: IC50
Aspergillus fumigatus [13] = test: Antifungal activity against Aspergillus fumigatus after 72 hrs by serial dilution technique; format: functional; in short: as §1
[14] = target: T1, Prostaglandin G/H synthase 1 (Ovis aries) (UniProt P05979); test: (§4) Inhibition of ovine COX1 assessed as inhibition of PGF2a production by enzyme immunoassay; design: concentration or dose not given beside the values; details: concentration not given here
T1 sequence (whole entry): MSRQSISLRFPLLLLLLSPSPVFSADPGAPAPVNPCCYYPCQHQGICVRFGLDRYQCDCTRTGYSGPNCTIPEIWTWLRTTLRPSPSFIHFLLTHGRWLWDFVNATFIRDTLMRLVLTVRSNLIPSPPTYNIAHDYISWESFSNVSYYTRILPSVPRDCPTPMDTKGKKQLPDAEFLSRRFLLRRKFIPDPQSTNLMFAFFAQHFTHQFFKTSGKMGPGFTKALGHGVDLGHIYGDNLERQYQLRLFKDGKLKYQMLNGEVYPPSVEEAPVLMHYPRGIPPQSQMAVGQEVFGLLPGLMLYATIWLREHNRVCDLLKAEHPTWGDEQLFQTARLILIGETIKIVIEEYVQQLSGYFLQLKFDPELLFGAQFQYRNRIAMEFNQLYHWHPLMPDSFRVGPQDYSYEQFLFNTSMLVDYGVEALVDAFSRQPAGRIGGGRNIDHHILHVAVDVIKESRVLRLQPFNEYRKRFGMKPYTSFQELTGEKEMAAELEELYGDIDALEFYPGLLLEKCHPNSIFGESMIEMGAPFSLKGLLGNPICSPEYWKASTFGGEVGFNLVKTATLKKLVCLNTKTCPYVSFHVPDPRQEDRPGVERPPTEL
In short: (§5)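 Ovine COX-1 from a commercial screening kit, tested with 0.1 µM arachidonic acid, which is below the saturating level. COX-derived PGH2 is reduced by SnCl2 to PGF2a, quantified by enzyme immunoassay with a broad prostaglandin antibody. At least triplicate.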

[15] = target: T2, Prostaglandin G/H synthase 1 (Ovis aries, UniProt P05979); test: as §4; in short: as §5
T2 sequence (P05979 whole entry): T1 sequence (whole entry)

Staphylococcus aureus [16] = test: Antibacterial activity against Staphylococcus aureus ATCC 6538 after 24 hr by microdilution test; format: functional; details: ATCC 6538, 24 h; in short: as §2
Aspergillus fumigatus [17] = test: Fungicidal activity against Aspergillus fumigatus after 72 hrs by serial subcultivation method; format: functional
Trichoderma viride [18] = test: Antifungal activity against Trichoderma viride IAM 5061 after 72 hrs by serial dilution technique; format: functional; details: IAM 5061, 72 h; in short: as §1
Talaromyces funiculosus [19] = test: Antifungal activity against Penicillium funiculosum ATCC 36839 after 72 hrs by serial dilution technique; format: functional; details: ATCC 36839, 72 h; in short: as §1
Escherichia coli [20] = test: Antibacterial activity against Escherichia coli ATCC 35210 after 24 hr by microdilution test; format: functional; details: ATCC 35210, 24 h; in short: as §2
Talaromyces funiculosus [21] = test: Fungicidal activity against Penicillium funiculosum ATCC 36839 after 72 hrs by serial subcultivation method; format: functional; details: ATCC 36839, 72 h
Escherichia coli [22] = test: Bactericidal activity against Escherichia coli ATCC 35210 after 72 hrs by serial subcultivation method; format: functional; details: ATCC 35210, 72 h
Mus musculus [23] = test: Antiinflammatory activity in AKR mouse assessed as inhibition of carrageenan-induced paw edema at 0.01 mmol/kg, ip measured after 3.5 hrs of carrageenan-challenge; format: functional
In short: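 AKR mice of both sexes (pregnant females excluded), 6-10 per group, fasted during the experiment. Edema induced by intradermal 0.05 mL of 2% carrageenin into the right hind paw. Compound given at 0.01 mmol/kg ip, suspended in water with Tween-80, at the same time as carrageenin.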

Micrococcus flavus [24] = test: Bactericidal activity against Micrococcus flavus ATCC 10240 after 72 hrs by serial subcultivation method; format: functional; details: ATCC 10240, 72 h
Penicillium ochrochloron [25] = test: Fungicidal activity against Penicillium ochrochloron ATCC 9112 after 72 hrs by serial subcultivation method; format: functional; details: ATCC 9112, 72 h
Aspergillus niger [26] = test: Fungicidal activity against Aspergillus niger ATCC 6275 after 72 hrs by serial subcultivation method; format: functional; details: ATCC 6275, 72 h
Pseudomonas aeruginosa [27] = test: Antibacterial activity against Pseudomonas aeruginosa ATCC 27853 after 24 hr by microdilution test; format: functional; details: ATCC 27853, 24 h; in short: as §2
Staphylococcus aureus [28] = test: Bactericidal activity against Staphylococcus aureus ATCC 6538 after 72 hrs by serial subcultivation method; format: functional; details: ATCC 6538, 72 h
Trichoderma viride [29] = test: Fungicidal activity against Trichoderma viride IAM 5061 after 72 hrs by serial subcultivation method; format: functional; details: IAM 5061, 72 h

Cc1ccc(/C=C2\S/C(=N/c3nccs3)NC2=O)cc1
MIC (Aspergillus niger [1]): 49.4 µM (≈ 14.9 µg/mL) | MBC (Bacillus cereus [2]): 33 µM (≈ 9.95 µg/mL) | MIC (Bacillus cereus [3]): 16.5 µM (≈ 4.97 µg/mL) | MIC (Penicillium ochrochloron [4]): 33 µM (≈ 9.95 µg/mL) | MIC (Micrococcus flavus [5]): 66 µM (≈ 19.9 µg/mL) | MIC (Aspergillus flavus [6]): 49.4 µM (≈ 14.9 µg/mL) | MIC (Listeria monocytogenes [7]): 66 µM (≈ 19.9 µg/mL) | MBC (Listeria monocytogenes [8]): 82.4 µM (≈ 24.8 µg/mL) | MFC (Aspergillus flavus [9]): 66 µM (≈ 19.9 µg/mL) | Activity (Mus musculus [10]): Non-toxic | MBC (Pseudomonas aeruginosa [11]): 24.7 µM (≈ 7.44 µg/mL) | inhibition (Glycine max): 67% | IC50 [12]: 92 µM | MIC (Aspergillus fumigatus [13]): 49.4 µM (≈ 14.9 µg/mL) | inhibition [14]: 99% | IC50 [15]: 51 µM | MIC (Staphylococcus aureus [16]): 24.7 µM (≈ 7.44 µg/mL) | MFC (Aspergillus fumigatus [17]): 66 µM (≈ 19.9 µg/mL) | MIC (Trichoderma viride [18]): 33 µM (≈ 9.95 µg/mL) | MIC (Talaromyces funiculosus [19]): 49.4 µM (≈ 14.9 µg/mL) | MIC (Escherichia coli [20]): 33 µM (≈ 9.95 µg/mL) | MFC (Talaromyces funiculosus [21]): 66 µM (≈ 19.9 µg/mL) | MBC (Escherichia coli [22]): 66 µM (≈ 19.9 µg/mL) | inhibition in vivo at 10 µmol/kg (Mus musculus [23]): 47% | MBC (Micrococcus flavus [24]): 98.9 µM (≈ 29.8 µg/mL) | MFC (Penicillium ochrochloron [25]): 66 µM (≈ 19.9 µg/mL) | MFC (Aspergillus niger [26]): 66 µM (≈ 19.9 µg/mL) | MIC (Pseudomonas aeruginosa [27]): 16.5 µM (≈ 4.97 µg/mL) | MBC (Staphylococcus aureus [28]): 33 µM (≈ 9.95 µg/mL) | MFC (Trichoderma viride [29]): 49.4 µM (≈ 14.9 µg/mL)
